Results collected from several papers.
Compare with care: the assays were run in different laboratories.

Structure (SMILES) | tested on | assay | system | setting | endpoint | value
C=CC(=O)NC1CCN(c2ncc3ncnc(Nc4ccc(Oc5ccc6c(c5)ncn6C)c(C)c4)c3n2)CC1 | NCI-H520 | cell growth or viability |  |  | EC50 | 0.706 µM
O=C(c1ccc(Oc2ccc(Br)cc2)c([N+](=O)[O-])c1)C(Cl)Cl | NCI-H1975 | cell growth or viability, MTT |  | 2.5 µM | inhibition | 60.3%
COc1cccc(-c2nc(N)nc(N)c2OCCCOc2ccccc2CCC(=O)O)c1 | Mycobacterium avium | microbial growth, resazurin |  |  | MIC | 5.6 µg/mL
CN(Cc1ccc(C(C)(C)C)cc1)Cc1cccc2ccccc12 | Trichophyton rubrum | microbial growth, disc diffusion | ATCC28188 | 0.064 µg/mL, 6 days | inhibition zone | ≥ 55 mm
CC(=O)c1ccc(Oc2ccc(C(=O)C(Cl)Cl)cc2[N+](=O)[O-])cc1 | NCI-H1975 | cell growth or viability, MTT |  | 2.5 µM | inhibition | 85.2%
O/N=c1\cc2n(-c3ccc(Cl)cc3)c3ccccc3nc-2cc1Nc1ccc(Cl)cc1 | Mycobacterium avium | microbial growth | ATCC700898 |  | MIC | 1.88 µM
CN(Cc1ccc(C2(C(F)(F)F)CC2)cc1)Cc1cccc2ccccc12 | Trichophyton rubrum | microbial growth, disc diffusion | ATCC28188 | 0.256 µg/mL, 6 days | inhibition zone | ≥ 55 mm
O=C(c1ccc(Oc2ccc3oc(=O)ccc3c2)c([N+](=O)[O-])c1)C(Cl)Cl | NCI-H1975 | cell growth or viability, MTT |  | 2.5 µM | inhibition | 61.6%
CCOC(=O)CNC(=O)CO/N=c1\cc2n(-c3ccc(Cl)cc3)c3ccccc3nc-2cc1Nc1ccc(Cl)cc1 | Mycobacterium avium | microbial growth |  | clinical isolate | MIC | > 30 µM
Nc1nc(N)c(OCCCOc2ccccc2CCC(=O)O)c(-c2ccncc2)n1 | Mycobacterium avium | microbial growth, resazurin |  |  | MIC | 0.6 µg/mL
O=C(c1ccc(Oc2ccc3c(c2)OCO3)c([N+](=O)[O-])c1)C(Cl)Cl | NCI-H1975 | cell growth or viability, MTT |  | 2.5 µM | inhibition | 97.3%
C[C@H](NC(=O)CO/N=c1\cc2n(-c3ccc(Cl)cc3)c3ccccc3nc-2cc1Nc1ccc(Cl)cc1)C(=O)OC(C)(C)C | Mycobacterium avium | microbial growth |  | clinical isolate | MIC | > 30 µM
NCCCc1nc(N)nc(N)c1OCCCOc1ccccc1CCC(=O)O | Mycobacterium avium | microbial growth, resazurin |  |  | MIC | 12.9 µg/mL
CC(C)/N=c1\cc2n(-c3ccc(Cl)cc3)c3ccccc3nc-2cc1Nc1ccc(Cl)cc1 | Mycobacterium avium | microbial growth | ATCC700898 |  | MIC | 0.06 µM
COc1cccc2c1C(=O)c1c(O)c3c(c(O)c1C2=O)C[C@@](O)(C(=O)CO)C[C@@H]3O[C@H]1C[C@H](N)[C@H](O)[C@H](C)O1 | NCI-H1975 | cell growth or viability, MTT |  | 72 h | IC50 | 0.34 µM
CO/N=c1\cc2n(-c3ccc(Cl)cc3)c3ccccc3nc-2cc1Nc1ccc(Cl)cc1 | Mycobacterium avium | microbial growth |  | clinical isolate | MIC | > 30 µM
O=C(c1ccc(Oc2cccc(-c3ccccc3)c2)c([N+](=O)[O-])c1)C(Cl)Cl | NCI-H1975 | cell growth or viability, MTT |  | 2.5 µM | inhibition | 98.1%
O=C(CO/N=c1\cc2n(-c3ccc(Cl)cc3)c3ccccc3nc-2cc1Nc1ccc(Cl)cc1)NCc1ccc(C(F)(F)F)cc1 | Mycobacterium avium | microbial growth |  | clinical isolate | MIC | > 30 µM
Nc1nc(N)c(OCCCOc2ccccc2CCC(=O)O)c(-c2ccccc2C(F)(F)F)n1 | Mycobacterium avium | microbial growth, resazurin |  |  | MIC | 3.6 µg/mL
